{"source": "ChEMBL document CHEMBL4152234", "about": "“Aminobenzothiazole derivatives stabilize the thermolabile p53 cancer mutant Y220C and show anticancer activity in p53-Y220C cell lines” (Eur J Med Chem, 2018)", "key": {"[1]": {"test_system": "Cellular tumor antigen p53 (Homo sapiens), P04637 [Y220C]", "test": "Activation of p53 Y220C mutant in human NUGC3 cells assessed as change in CASP9 mRNA level at 60 uM after 18 hrs by RT-PCR method relative to control", "type": "cell-based", "method_in_brief": "(§1)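 p53 signalling qPCR array covering 84 genes. Cells were exposed for 18 h, with 0.5% DMSO in both compound and control samples. Total RNA was extracted and purified. Fold-changes were calculated by ΔΔCt using β2-microglobulin (B2M) as the housekeeping gene. Two independent biological replicates were run per cell line.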"}, "[2]": {"test_system": "Cellular tumor antigen p53 (Homo sapiens), P04637 [Y220C]", "test": "Activation of p53 Y220C mutant in human NUGC3 cells assessed as change in EI24 mRNA level at 60 uM after 18 hrs by RT-PCR method relative to control", "type": "cell-based", "method_in_brief": "as §1"}, "[3]": {"test_system": "Cellular tumor antigen p53 (Homo sapiens), P04637 [Y220C]", "test": "Activation of p53 Y220C mutant in human NUGC3 cells assessed as change in CDC25C mRNA level at 60 uM after 18 hrs by RT-PCR method relative to control", "type": "cell-based", "method_in_brief": "as §1"}, "[4]": {"test_system": "Cellular tumor antigen p53 (Homo sapiens), P04637 [Y220C]", "test": "Activation of p53 Y220C mutant in human NUGC3 cells assessed as change in SESN2 mRNA level at 60 uM after 18 hrs by RT-PCR method relative to control", "type": "cell-based", "method_in_brief": "(§2)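 p53 signalling qPCR array covering 84 p53 pathway genes. Cells were exposed for 18 h, and compound and control wells both held 0.5% DMSO. Total RNA was extracted and purified. Fold-changes were calculated by the ΔΔCt method against the untreated sample, with β2-microglobulin (B2M) as the housekeeping gene. Each cell line was run in two independent biological replicates.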"}, "[5]": {"test_system": "Cellular tumor antigen p53 (Homo sapiens), P04637 [Y220C]", "test": "Activation of p53 Y220C mutant in human NUGC3 cells assessed as change in BCL2 mRNA level at 60 uM after 18 hrs by RT-PCR method relative to control", "type": "cell-based", "method_in_brief": "as §1"}, "[6]": {"test_system": "Cellular tumor antigen p53 (Homo sapiens), P04637 [Y220C]", "test": "Activation of p53 Y220C mutant in human NUGC3 cells assessed as change in FASLG mRNA level at 60 uM after 18 hrs by RT-PCR method relative to control", "type": "cell-based", "method_in_brief": "as §1"}, "[7]": {"test_system": "Cellular tumor antigen p53 (Homo sapiens), P04637 [Y220C]", "test": "Activation of p53 Y220C mutant in human NUGC3 cells assessed as change in NF1 mRNA level at 60 uM after 18 hrs by RT-PCR method relative to control", "type": "cell-based", "method_in_brief": "as §2"}, "[8]": {"test_system": "Cellular tumor antigen p53 (Homo sapiens), P04637 [Y220C]", "test": "Activation of p53 Y220C mutant in human NUGC3 cells assessed as change in TRAF2 mRNA level at 60 uM after 18 hrs by RT-PCR method relative to control", "type": "cell-based", "method_in_brief": "as §2"}, "[9]": {"test_system": "Cellular tumor antigen p53 (Homo sapiens), P04637 [Y220C]", "test": "Activation of p53 Y220C mutant in human NUGC3 cells assessed as change in BAI1 mRNA level at 60 uM after 18 hrs by RT-PCR method relative to control", "type": "cell-based", "method_in_brief": "as §1"}, "[10]": {"test_system": "Cellular tumor antigen p53 (Homo sapiens), P04637 [Y220C]", "test": "Activation of p53 Y220C mutant in human NUGC3 cells assessed as change in CDK1 mRNA level at 60 uM after 18 hrs by RT-PCR method relative to control", "type": "cell-based", "method_in_brief": "as §1"}, "[11]": {"test_system": "Cellular tumor antigen p53 (Homo sapiens), P04637 [Y220C]", "test": "Activation of p53 Y220C mutant in human NUGC3 cells assessed as change in PRC1 mRNA level at 60 uM after 18 hrs by RT-PCR method relative to control", "type": "cell-based", "method_in_brief": "as §2"}, "[12]": {"test_system": "Cellular tumor antigen p53 (Homo sapiens), P04637 [Y220C]", "test": "Activation of p53 Y220C mutant in human NUGC3 cells assessed as change in STAT1 mRNA level at 60 uM after 18 hrs by RT-PCR method relative to control", "type": "cell-based", "method_in_brief": "as §2"}, "[13]": {"test_system": "Cellular tumor antigen p53 (Homo sapiens), P04637 [Y220C]", "test": "Activation of p53 Y220C mutant in human NUGC3 cells assessed as change in HK2 mRNA level at 60 uM after 18 hrs by RT-PCR method relative to control", "type": "cell-based", "method_in_brief": "as §1"}, "[14]": {"molecular_target": "T1, Cellular tumor antigen p53 (Homo sapiens, UniProt P04637)", "test": "Activation of p53 in human NUGC4 cells assessed as change in BBC3 mRNA level at 60 uM after 18 hrs by RT-PCR method relative to control", "type": "cell-based", "settings": "read-out: FC", "method_in_brief": "as §2"}, "[15]": {"molecular_target": "T1, Cellular tumor antigen p53", "test": "Activation of p53 in human NUGC4 cells assessed as change in CHEK2 mRNA level at 60 uM after 18 hrs by RT-PCR method relative to control", "type": "cell-based", "settings": "read-out: FC", "method_in_brief": "(§3)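 p53 signaling qPCR array of 84 p53-pathway genes. Cells were treated in 6-well plates for 18 h with 0.5% DMSO in compound and control samples. Total RNA was extracted and fold-changes were obtained by the ΔΔCt method against untreated control, with β2-microglobulin (B2M) as housekeeping gene. Two independent biological replicates per cell line.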"}, "[16]": {"molecular_target": "T1, Cellular tumor antigen p53", "test": "Activation of p53 in human NUGC4 cells assessed as change in MSH2 mRNA level at 60 uM after 18 hrs by RT-PCR method relative to control", "type": "cell-based", "settings": "read-out: FC", "method_in_brief": "as §3"}, "[17]": {"molecular_target": "T1, Cellular tumor antigen p53", "test": "Activation of p53 in human NUGC4 cells assessed as change in CDKN1A mRNA level at 60 uM after 18 hrs by RT-PCR method relative to control", "type": "cell-based", "settings": "read-out: FC", "method_in_brief": "as §3"}, "[18]": {"molecular_target": "T1, Cellular tumor antigen p53", "test": "Activation of p53 in human NUGC4 cells assessed as change in BAX mRNA level at 60 uM after 18 hrs by RT-PCR method relative to control", "type": "cell-based", "settings": "read-out: FC", "method_in_brief": "as §2"}, "[19]": {"molecular_target": "T1, Cellular tumor antigen p53", "test": "Activation of p53 in human NUGC4 cells assessed as change in CDKN2A mRNA level at 60 uM after 18 hrs by RT-PCR method relative to control", "type": "cell-based", "settings": "read-out: FC", "method_in_brief": "as §3"}, "[20]": {"molecular_target": "T1, Cellular tumor antigen p53", "test": "Activation of p53 in human NUGC4 cells assessed as change in CDC25A mRNA level at 60 uM after 18 hrs by RT-PCR method relative to control", "type": "cell-based", "settings": "read-out: FC", "method_in_brief": "as §3"}, "[21]": {"molecular_target": "T1, Cellular tumor antigen p53", "test": "Activation of p53 in human NUGC4 cells assessed as change in PPM1D mRNA level at 60 uM after 18 hrs by RT-PCR method relative to control", "type": "cell-based", "settings": "read-out: FC"}, "[22]": {"molecular_target": "T1, Cellular tumor antigen p53", "test": "Activation of p53 in human NUGC4 cells assessed as change in PTTG1 mRNA level at 60 uM after 18 hrs by RT-PCR method relative to control", "type": "cell-based", "settings": "read-out: FC"}, "[23]": {"molecular_target": "T1, Cellular tumor antigen p53", "test": "Activation of p53 in human NUGC4 cells assessed as change in IGF1R mRNA level at 60 uM after 18 hrs by RT-PCR method relative to control", "type": "cell-based", "settings": "read-out: FC", "method_in_brief": "as §3"}, "[24]": {"molecular_target": "T1, Cellular tumor antigen p53", "test": "Activation of p53 in human NUGC4 cells assessed as change in TRAF2 mRNA level at 60 uM after 18 hrs by RT-PCR method relative to control", "type": "cell-based", "settings": "read-out: FC"}, "[25]": {"molecular_target": "T1, Cellular tumor antigen p53", "test": "Activation of p53 in human NUGC4 cells assessed as change in CCNH mRNA level at 60 uM after 18 hrs by RT-PCR method relative to control", "type": "cell-based", "settings": "read-out: FC", "method_in_brief": "as §3"}, "[26]": {"molecular_target": "T1, Cellular tumor antigen p53", "test": "Activation of p53 in human NUGC4 cells assessed as change in TSC1 mRNA level at 60 uM after 18 hrs by RT-PCR method relative to control", "type": "cell-based", "settings": "read-out: FC"}, "[27]": {"test_system": "Huh-7", "test": "Upregulation of BBC3 mRNA level in p53 Y220C mutant knockout human HuH7 cells at 30 uM after 18 hrs by RT-PCR method", "type": "functional, cell-based"}, "[28]": {"test_system": "Huh-7", "test": "Upregulation of NOXA mRNA level in p53 Y220C mutant knockout human HuH7 cells at 30 uM after 18 hrs by RT-PCR method", "type": "functional, cell-based"}, "[29]": {"test_system": "Huh-7", "test": "Upregulation of BAX mRNA level in p53 Y220C mutant knockout human HuH7 cells at 30 uM after 18 hrs by RT-PCR method", "type": "functional, cell-based"}}, "note": "Calls of active or inactive are those of the source. The calls are words filed in the database; no cut-off is given here."}
{"smiles": "CCNC(=O)c1c(O)c(I)c(-n2cccc2)c2sc(N(CC)CC)nc12", "values": [{"measurement": "fold change (FC)", "setting": "[1]", "value": 1}, {"measurement": "fold change (FC)", "setting": "[2]", "value": 0.8}, {"measurement": "fold change (FC)", "setting": "[3]", "value": 0.7}, {"measurement": "fold change (FC)", "setting": "[4]", "value": 0.7}, {"measurement": "fold change (FC)", "setting": "[5]", "value": 1.7}, {"measurement": "fold change (FC)", "setting": "[6]", "value": 1.1}, {"measurement": "fold change (FC)", "setting": "[7]", "value": 1.4}, {"measurement": "fold change (FC)", "setting": "[8]", "value": 1.4}, {"measurement": "fold change (FC)", "setting": "[9]", "value": 1.5}, {"measurement": "fold change (FC)", "setting": "[10]", "value": 1.5}, {"measurement": "fold change (FC)", "setting": "[11]", "value": 1.1}, {"measurement": "fold change (FC)", "setting": "[12]", "value": 0.8}, {"measurement": "fold change (FC)", "setting": "[13]", "value": 1.7}, {"measurement": "fold induction at 60 µM", "setting": "[14]", "value": 1.3}, {"measurement": "fold induction at 60 µM", "setting": "[15]", "value": 0.7}, {"measurement": "fold induction at 60 µM", "setting": "[16]", "value": 0.7}, {"measurement": "fold induction at 60 µM", "setting": "[17]", "value": 1.3}, {"measurement": "fold induction at 60 µM", "setting": "[18]", "value": 0.8}, {"measurement": "fold induction at 60 µM", "setting": "[19]", "value": "0.5 to 1"}, {"measurement": "fold induction at 60 µM", "setting": "[20]", "value": 0.4}, {"measurement": "fold induction at 60 µM", "setting": "[21]", "value": 0.9}, {"measurement": "fold induction at 60 µM", "setting": "[22]", "value": 0.9}, {"measurement": "fold induction at 60 µM", "setting": "[23]", "value": 0.8}, {"measurement": "fold induction at 60 µM", "setting": "[24]", "value": 0.8}, {"measurement": "fold induction at 60 µM", "setting": "[25]", "value": 0.9}, {"measurement": "fold induction at 60 µM", "setting": "[26]", "value": 1.1}, {"measurement": "Activity", "setting": "[27]", "value": "inactive"}, {"measurement": "Activity", "setting": "[28]", "value": "inactive"}, {"measurement": "Activity", "setting": "[29]", "value": "inactive"}]}
